Results on 21 molecules are retold here after ChEMBL document CHEMBL1137411, “Development of small-molecule cyclin D1-ablative agents” (J Med Chem, 2006).

pIC50: −log10 of the molar value. Activity calls are given as the source filed them. The calls are words filed in the database; no cut-off is given here. A value given as a limit tells only on which side of the number the result lay.

The test system of test [1] is MCF7. As to the kind of experiment: Repression of cyclinD1 level in MCF7 cells at 2.5 uM relative to control. It is filed as functional, Homo sapiens. In outline:
(§1)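 MCF-7 cells exposed for 72 h in 5% FBS-supplemented medium over 2.5-7.5 µM. Lysates were run on 10% SDS-PAGE and immunoblotted for cyclin D1 with ECL detection. Band intensity was quantified by densitometry, normalized to β-actin and expressed relative to DMSO control (100%).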

The test system of test [2] is MCF7. As to the kind of experiment: Repression of cyclinD1 level in MCF7 cells at 7.5 uM relative to control. It is filed as functional, Homo sapiens. In a few lines: as §1
The subject of test [3] is MCF7. As to the kind of experiment: Repression of cyclinD1 level in MCF7 cells at 5 uM relative to control. It is filed as functional, Homo sapiens. In outline: as §1
For test [4], the system named is MCF7. As to the kind of experiment: Repression of cyclinD1 level in MCF7 cells at 10 uM. The settings on record: Homo sapiens. It is filed as functional, cell-based.
Test [5] relates to MCF7. Kind of test: Antiproliferative activity against MCF7 cells by MTT assay. It is filed as functional, cell-based. Particulars: Homo sapiens. In a few lines:
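MCF-7 cells seeded in DMEM/Ham's F-12 with 10% FBS for 24 h, then exposed to test agents in DMSO (final 0.1%) in 5% FBS medium. Vehicle controls got matching DMSO. Medium replaced with 0.5 mM MTT in 10% FBS RPMI 1640 for 2 h at 37 °C, and reduced dye solubilized in DMSO. Six replicates.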
(Tetrazolium dyes change colour on reduction, which living cells bring about.)

Test [6] has as its system MCF7. As to the kind of experiment: Repression of cyclinD1 level in MCF7 cells after 72 hrs. It counts as functional, cell-based. The settings on record: Homo sapiens, MCF7, 72 h. In a few lines: as §1

Turning to `Cc1c(C)c2c(c(C)c1OC/C=C/c1ccccc1)CCC(C)(COc1ccc(/C=C3\SC(=O)NC3=O)cc1)O2` (stereo not given), the Activity amounted to 92% in test [1], 43% in test [2] and 65% in test [3].

For the molecule `C=CCOc1c(C)c(C)c2c(c1C)CC[C@](C)(COc1ccc(/C=C3\SC(=O)NC3=O)cc1OC)O2`, the result in test [4] was Active.

For `CC(C)=CCOc1c(C)c(C)c2c(c1C)CCC(C)(COc1ccc(/C=C3\SC(=O)NC3=O)cc1C)O2` (stereo not given), the figures for the Activity in test [1], in test [2] and in test [3] were 89%, 27% and 56%, respectively.

Consider `C=CCOc1c(C)c(C)c2c(c1C)CC[C@@](C)(COc1ccc(/C=C3\SC(=O)NC3=O)cc1OC)O2`, for which the negative logarithm of the IC50 (pIC50) in test [5] was 5.30.

As for `C=CCOc1c(C)c(C)c2c(c1C)CCC(C)(COc1ccc(/C=C3\SC(=O)NC3=O)cc1Br)O2` (stereo not given), the Activity in test [1] was 102%; in test [2] it was 105%; in test [3], 98%.

Turning to `CCCCOc1c(C)c(C)c2c(c1C)CCC(C)(COc1ccc(/C=C3\SC(=O)NC3=O)cc1C(F)(F)F)O2` (stereo not given), the pIC50 in test [6] is 5.22.

With `C=CCOc1c(C)c(C)c2c(c1C)CCC(C)(COc1cccc(/C=C3\SC(=O)NC3=O)c1)O2` (stereo not given), the Activity in test [1] is reported as 84%; in test [2], 75%; in test [3] it was 92%.

Regarding `CCCCOc1c(C)c(C)c2c(c1C)CCC(C)(COc1ccc(CC3SC(=O)NC3=O)cc1C(F)(F)F)O2` (stereo not given), in test [6], the negative logarithm of the IC50 (pIC50) is 5.05.

With `CC(C)=CCOc1c(C)c(C)c2c(c1C)CCC(C)(COc1ccc(/C=C3\SC(=O)NC3=O)cc1F)O2` (stereo not given), the Activity was determined as 95% in test [1], 64% in test [2] and 87% in test [3].

For `CC(C)=CCOc1c(C)c(C)c2c(c1C)CCC(C)(COc1ccc(/C=C3\SC(=O)NC3=O)cc1-c1ccc(F)cc1)O2` (stereo not given), the values for the Activity in test [1], in test [2] and in test [3] were 87%, 85% and 92%, respectively.

`Cc1c(C)c2c(c(C)c1O)CCC(C)(COc1ccc(/C=C3\SC(=O)NC3=O)cc1)O2` (stereo not given) showed a pIC50 in test [5] of 4.26.

For `C=CCOc1c(C)c(C)c2c(c1C)CCC(C)(COc1ccc(/C=C3\SC(=O)NC3=O)cc1OCC)O2` (stereo not given), the Activity in test [1] is listed as 107%; in test [2], 75%; in test [3], 87%.

Regarding `Cc1c(C)c2c(c(C)c1OCc1ccccc1)CCC(C)(COc1ccc(/C=C3\SC(=O)NC3=O)cc1)O2` (stereo not given), the values for the Activity in test [1], in test [2] and in test [3] were 85%, 12% and 42%, respectively.

For `CC(C)=CCOc1c(C)c(C)c2c(c1C)CCC(C)(COc1ccc(/C=C3\SC(=O)NC3=O)cc1)O2` (stereo not given), the figures for the Activity in test [1], in test [2] and in test [3] were 76%, 5% and 21%, respectively.

For the molecule `CCOc1cc(/C=C2\SC(=O)NC2=O)ccc1OCC1(C)CCc2c(C)c(OCC=C(C)C)c(C)c(C)c2O1` (stereo not given), the Activity was determined as 107% in test [1], 54% in test [2] and 84% in test [3].

As to `Cc1c(C)c2c(c(C)c1OC(=O)CCC(=O)O)CCC(C)(COc1ccc(/C=C3\SC(=O)NC3=O)cc1)O2` (stereo not given), the results for the Activity in test [1], in test [2] and in test [3] were 115%, 76% and 98%, respectively.

With `C=CCOc1c(C)c(C)c2c(c1C)CCC(C)(COc1ccc(/C=C3\SC(=O)NC3=O)cc1C)O2` (stereo not given), the Activity is 84% in test [1], 8% in test [2] and 24% in test [3].

On to `CC(C)=CCOc1c(C)c(C)c2c(c1C)CCC(C)(COc1ccc(/C=C3\SC(=O)NC3=O)cc1Br)O2` (stereo not given), for which the Activity in test [1] amounted to 96%; in test [2], 53%; in test [3], 84%.

As for `C=CCOc1c(C)c(C)c2c(c1C)CCC(C)(COc1ccc(/C=C3\SC(=O)NC3=O)cc1OC)O2` (stereo not given), the results for the Activity in test [1], in test [2] and in test [3] were 34%, 1% and 5%, respectively. This molecule also gave a pIC50 in test [6] of 5.60.

For the molecule `COc1cc(/C=C2\SC(=O)NC2=O)ccc1OCC1(C)CCc2c(C)c(OCC=C(C)C)c(C)c(C)c2O1` (stereo not given), the Activity is given as 95% in test [1], 54% in test [2] and 78% in test [3].

For the molecule `C=CCOc1c(C)c(C)c2c(c1C)CCC(C)(COc1ccc(/C=C3\SC(=O)NC3=O)cc1)O2` (stereo not given), the values for the Activity in test [1], in test [2] and in test [3] were 45%, 2% and 42%, respectively. Further, the pIC50 in test [6] is under 5.30.

For orientation: pIC50 means the negative decadic logarithm of the IC50, by convention in mol/L.
